# Source: ChEMBL document CHEMBL2384906, “Biological activity, design, synthesis and structure activity relationship of some novel derivatives of curcumin containing sulfonamides” (Eur J Med Chem, 2013)
# Tested on: Mus musculus
# Assay: Antiinflammatory activity in mouse assessed as inhibition of carrageenan-induced increase in paw volume at 100 mg/kg, ip administered 1 hr prior to carrageenan challenge measured after 3 hrs relative to control
# Format: functional
# Details: route intraperitoneal
# In short: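 Mice were fasted 2 h and placed in groups of five. Controls received saline i.p. Phenylbutazone was given at 100 mg/kg i.p., curcumin at 200 mg/kg i.p., and derivatives at 200 mg/kg. After 1 h, 0.1 mL of 1% carrageenan in saline was injected subplantar into the right hind paw. Paw volume was followed by plethysmometer for 3 h, and % inhibition was calculated as (Vc − Vt)/Vc × 100.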
compound,measurement,value
CCCCC1C(=O)N(c2ccccc2)N(c2ccccc2)C1=O [PHENYLBUTAZONE],inhibition in vivo at 100 mg/kg,70.9%
